Tests used:
[1] = Antiplatelet aggregation activity against adenosine diphosphate-induced human platelet rich plasma assessed as inhibition of platelet aggregation by turbidimetric method; type: functional; details: Homo sapiens, Platelet, Plasma
How it was run: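 Human PRP, prepared by two-step centrifugation and adjusted to 330 000 platelets/μL with PPP. Compound was preincubated 5 min at 37 °C in 0.5% DMSO, then 20 μM ADP was added. OD626 was read kinetically for 15 min at 37 °C with mixing between reads.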

[2] = system: Platelet; assay: Relative potency, ratio of IC50 for drug to IC50 for AZD-6140 for platelet aggregation in human platelet rich plasma; type: functional
[3] = biological target: P2Y purinoceptor 12 (Homo sapiens, UniProt Q9H244); assay: Displacement of [33P]ADP from human recombinant P2Y12 receptor expressed in CHO cells; type: cell-based
Sequence of P2Y purinoceptor 12 (Q9H244 whole entry): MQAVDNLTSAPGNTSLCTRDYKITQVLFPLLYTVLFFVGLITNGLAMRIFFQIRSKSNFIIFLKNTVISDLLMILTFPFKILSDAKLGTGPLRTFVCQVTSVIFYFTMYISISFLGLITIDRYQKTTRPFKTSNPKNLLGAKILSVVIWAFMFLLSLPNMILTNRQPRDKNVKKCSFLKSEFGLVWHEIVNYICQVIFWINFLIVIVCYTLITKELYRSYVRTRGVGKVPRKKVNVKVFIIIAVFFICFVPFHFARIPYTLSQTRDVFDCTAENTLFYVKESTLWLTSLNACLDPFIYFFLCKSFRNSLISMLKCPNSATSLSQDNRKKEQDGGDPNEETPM
How it was run: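 Washed membranes from CHO cells expressing synthetic human P2Y12, incubated 1 h at room temperature with 0.2 nM 33P-MeSADP in 50 mM Tris/100 mM NaCl/1 mM EDTA. Compound was tested as a 7-point 3-fold series in triplicate. Nonspecific binding was defined with 300 nM 2-MeSADP, followed by filtration.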

Row | SMILES | IC50 [1] | Ratio IC50 [2] | Ki [3]
1 | CCCCCOC(=O)N1CCN(C(=O)[C@H](CCC(=O)O)NC(=O)c2cc(CCC(=O)N(C)C)cc(-c3ccccc3)n2)CC1 | 2.9 µM | 2.7 | 0.0021 µM
2 | CCCCOC(=O)N1CCN(C(=O)[C@H](CCC(=O)O)NC(=O)c2cc(O)cc(-c3ccccc3)n2)CC1 | 8.8 µM | 9.7 | 0.031 µM
3 | CCCCCOC(=O)N1CCN(C(=O)[C@H](CCC(=O)O)NC(=O)c2cc(OC(=O)N(C)C)cc(-c3ccccc3)n2)CC1 | 2.9 µM | 1.7 | 0.0055 µM
4 | CCCCOC(=O)N1CCN(C(=O)[C@H](CCC(=O)O)NC(=O)c2cc(OCC3CCN(CCOC)CC3)cc(-c3ccccc3)n2)CC1 | 0.62 µM | 0.53 | 0.0053 µM
5 | CCCCOC(=O)N1CCN(C(=O)[C@H](CCC(=O)O)NC(=O)c2cc(OCC3CCN(C(C)=O)CC3)cc(-c3ccccc3)n2)CC1 | 2.1 µM | 1.4 | 0.0039 µM
6 | CCCCOC(=O)N1CCN(C(=O)[C@H](CCC(=O)O)NC(=O)c2cc(OCCCC)cc(-c3ccccc3)n2)CC1 | 27 µM | 18 | 0.035 µM
7 | CCOC(=O)N1CCN(C(=O)[C@H](CCC(=O)O)NC(=O)c2cc(OC3CCNCC3)cc(-c3ccccc3)n2)CC1 | 1.9 µM | 2.5 | –
8 | CCCCOC(=O)N1CCN(C(=O)[C@H](CCC(=O)O)NC(=O)c2cc(OCC3CCOCC3)cc(-c3ccccc3)n2)CC1 | 2.3 µM | 3.6 | 0.011 µM
9 | CCCCOC(=O)N1CCN(C(=O)[C@H](CCC(=O)O)NC(=O)c2cc(OC(=O)N(C)C)cc(-c3ccccc3)n2)CC1 | 1.1 µM | 1.1 | 0.002 µM
10 | CCCCCOC(=O)N1CCN(C(=O)[C@H](CCC(=O)O)NC(=O)c2cc(C(=O)N(C)C3CCN(C)CC3)cc(-c3ccccc3)n2)CC1 | 0.35 µM | 0.83 | 0.011 µM
11 | CCCCCOC(=O)N1CCN(C(=O)[C@H](CCC(=O)O)NC(=O)c2cc(N3CCC(CN4CCCC4)CC3)cc(-c3ccccc3)n2)CC1 | – | 0.93 | –
12 | CCCCOC(=O)N1CCN(C(=O)[C@H](CCC(=O)O)NC(=O)c2cc(OCC3CCNCC3)cc(-c3ccccc3)n2)CC1 | 0.21 µM | 0.37 | 0.0042 µM
13 | CCCCCOC(=O)N1CCN(C(=O)[C@H](CCC(=O)O)NC(=O)c2cc(NC(=O)N3CCN(C)CC3)cc(-c3ccccc3)n2)CC1 | 11 µM | 7.2 | 0.0032 µM
14 | CCCCCOC(=O)N1CCN(C(=O)[C@H](CCC(=O)O)NC(=O)c2cc(C(=O)N(C)CCCC)cc(-c3ccccc3)n2)CC1 | 1.8 µM | 3.3 | 0.0058 µM
15 | CCCCCOC(=O)N1CCN(C(=O)[C@H](CCC(=O)O)NC(=O)c2cc(NCCC)cc(-c3ccccc3)n2)CC1 | 13 µM | 14 | 0.012 µM
16 | CCCCCOC(=O)N1CCN(C(=O)[C@H](CCC(=O)O)NC(=O)c2cc(NC(=O)CN3CCN(C)CC3)cc(-c3ccccc3)n2)CC1 | 4.3 µM | 4.1 | 0.0023 µM
17 | CCCCCOC(=O)N1CCN(C(=O)[C@H](CCC(=O)O)NC(=O)c2cc(OCC)cc(-c3ccccc3)n2)CC1 | 17 µM | 23 | 0.0079 µM
18 | CCCCCCOC(=O)N1CCN(C(=O)[C@H](CCC(=O)O)NC(=O)c2cc(OCC3CCNCC3)cc(-c3ccccc3)n2)CC1 | 0.64 µM | 1.3 | 0.0045 µM
19 | CCCCCOC(=O)N1CCN(C(=O)[C@H](CCC(=O)O)NC(=O)c2cc(N3CCCCC3)cc(-c3ccccc3)n2)CC1 | 16 µM | 18 | 0.0055 µM

Row | SMILES | IC50 [1] | Ratio IC50 [2] | Ki [3]
20 | CCCCOC(=O)N1CCN(C(=O)[C@H](CCC(=O)O)NC(=O)c2cc(OC(=O)N3CCC(OCC)CC3)cc(-c3ccccc3)n2)CC1 | 1 µM | 1.2 | 0.0021 µM
21 | CCOC(=O)N1CCN(C(=O)[C@H](CCC(=O)O)NC(=O)c2cc(NC)cc(-c3ccccc3)n2)CC1 | 45 µM | 36 | –
22 | CCCCOC(=O)N1CCN(C(=O)[C@H](CCC(=O)O)NC(=O)c2cc(OC3CCOCC3)cc(-c3ccccc3)n2)CC1 | 4.1 µM | 6.3 | 0.01 µM
23 | CCCCOC(=O)N1CCN(C(=O)[C@H](CCC(=O)O)NC(=O)c2cc(OCC3CCN(C(C)C)CC3)cc(-c3ccccc3)n2)CC1 | 0.41 µM | 0.33 | 0.0045 µM
24 | CCOC(=O)N1CCN(C(=O)[C@H](CCC(=O)O)NC(=O)c2cc(N3CCC(N4CCCC4)CC3)cc(-c3ccccc3)n2)CC1 | 2 µM | 6 | –
25 | CCCCCOC(=O)N1CCN(C(=O)[C@H](CCC(=O)O)NC(=O)c2cc(NC(=O)N3CCC(COC)CC3)cc(-c3ccccc3)n2)CC1 | 4.5 µM | 5.2 | 0.043 µM
26 | CCCCCCOC(=O)N1CCN(C(=O)[C@H](CCC(=O)O)NC(=O)c2cc(N3CCC(COC)CC3)cc(-c3ccccc3)n2)CC1 | 7.6 µM | 8.9 | –
27 | CCOC(=O)N1CCN(C(=O)[C@H](CCC(=O)O)NC(=O)c2cc(OCCO)cc(-c3ccccc3)n2)CC1 | 7.6 µM | 12 | –
28 | CCOC(=O)N1CCN(C(=O)[C@H](CCC(=O)O)NC(=O)c2cc(OCCN)cc(-c3ccccc3)n2)CC1 | 7.5 µM | 11 | –
29 | CCOC(=O)N1CCN(C(=O)[C@H](CCC(=O)O)NC(=O)c2cc(N3CCC(COC)CC3)cc(-c3ccccc3)n2)CC1 | 10 µM | 9.7 | –
30 | CCCCOC(=O)N1CCN(C(=O)[C@H](CCC(=O)O)NC(=O)c2cc(N3CCC(CN4CCCC4)CC3)cc(-c3ccccc3)n2)CC1 | – | 1 | –
31 | CCCCCCOC(=O)N1CCN(C(=O)[C@H](CCC(=O)O)NC(=O)c2cc(N3CCC(CN)CC3)cc(-c3ccccc3)n2)CC1 | 1.6 µM | 1.7 | –
32 | CCOC(=O)N1CCN(C(=O)[C@H](CCC(=O)O)NC(=O)c2cc(OCCCO)cc(-c3ccccc3)n2)CC1 | 9 µM | 12 | –
33 | CCOC(=O)N1CCN(C(=O)[C@H](CCC(=O)O)NC(=O)c2cc(OCC3CCNCC3)cc(-c3ccccc3)n2)CC1 | 4 µM | 2.7 | –
34 | CCCCOC(=O)N1CCN(C(=O)[C@H](CCC(=O)O)NC(=O)c2cc(OC3CCNCC3)cc(-c3ccccc3)n2)CC1 | 1.1 µM | 0.99 | –
35 | CCCCCOC(=O)N1CCN(C(=O)[C@H](CCC(=O)O)NC(=O)c2cc(OCCCC)cc(-c3ccccc3)n2)CC1 | 28 µM | 28 | –
36 | CCCCCOC(=O)N1CCN(C(=O)[C@H](CCC(=O)O)NC(=O)c2cc(N3CCC(O)CC3)cc(-c3ccccc3)n2)CC1 | 2.5 µM | 3.2 | –
37 | CCCCOC(=O)N1CCN(C(=O)[C@H](CCC(=O)O)NC(=O)c2cc(N3CCC(CN(C)C)CC3)cc(-c3ccccc3)n2)CC1 | – | 1.3 | –
38 | CCOC(=O)N1CCN(C(=O)[C@H](CCC(=O)O)NC(=O)c2cc(N3CCC(O)CC3)cc(-c3ccccc3)n2)CC1 | 9.9 µM | 10 | –

Row | SMILES | IC50 [1] | Ratio IC50 [2] | Ki [3]
39 | CCOC(=O)N1CCN(C(=O)[C@H](CCC(=O)O)NC(=O)c2cc(OC)cc(-c3ccccc3)n2)CC1 | 39 µM | 55 | –
40 | CCCCCOC(=O)N1CCN(C(=O)[C@H](CCC(=O)O)NC(=O)c2cc(N3CCC(CN)CC3)cc(-c3ccccc3)n2)CC1 | – | 0.62 | –
41 | CC(C)OC(=O)N1CCN(C(=O)[C@H](CCC(=O)O)NC(=O)c2cccc(-c3ccccc3)n2)CC1 | > 100 µM | – | 0.28 µM
42 | CCCCOC(=O)N1CCN(C(=O)[C@H](CCC(=O)O)NC(=O)c2cc(N3CCC(CNC)CC3)cc(-c3ccccc3)n2)CC1 | – | 1 | –
43 | CCCCNC(=S)N1CCN(C(=O)[C@H](CCC(=O)O)NC(=O)c2cccc(-c3ccccc3)n2)CC1 | 56 µM | – | 0.008 µM
44 | CCOC(=O)N1CCN(C(=O)[C@H](CCC(=O)O)NC(=O)c2cc(NCCOC)cc(-c3ccccc3)n2)CC1 | 14 µM | 13 | –
45 | CCCCCOC(=O)N1CCN(C(=O)[C@H](CCC(=O)O)NC(=O)c2cc(NC(=O)OCCOC)cc(-c3ccccc3)n2)CC1 | > 10 µM | – | 0.0014 µM
46 | CN(C)CC(=O)N1CCN(C(=O)[C@H](CCC(=O)O)NC(=O)c2cccc(-c3ccccc3)n2)CC1 | > 100 µM | – | > 3.59 µM
47 | CCCCCOC(=O)N1CCN(C(=O)[C@H](CCC(=O)O)NC(=O)c2cc(N3CCC(CNC)CC3)cc(-c3ccccc3)n2)CC1 | – | 0.99 | –
48 | CCCCC(=O)N1CCN(C(=O)[C@H](CCC(=O)O)NC(=O)c2cccc(-c3ccccc3)n2)CC1 | > 100 µM | – | 1.43 µM
49 | O=C(O)CC[C@H](NC(=O)c1cccc(-c2ccccc2)n1)C(=O)N1CCN(C(=O)OCC2CCCC2)CC1 | 82 µM | – | 0.046 µM
50 | CCCCS(=O)(=O)N1CCN(C(=O)[C@H](CCC(=O)O)NC(=O)c2cccc(-c3ccccc3)n2)CC1 | > 100 µM | – | > 3.59 µM
51 | COCCOC(=O)N1CCN(C(=O)[C@H](CCC(=O)O)NC(=O)c2cccc(-c3ccccc3)n2)CC1 | > 100 µM | – | 0.492 µM
52 | CCOC(=O)N1CCN(C(=O)[C@H](CCC(=O)O)NC(=O)c2ccccn2)CC1 | > 100 µM | – | > 5.4 µM
53 | CCOC(=O)N1CCN(C(=O)[C@H](CCC(=O)O)NC(=O)c2cc(N3CCC(CN)CC3)cc(-c3ccccc3)n2)CC1 | 3.3 µM | 3.4 | –
54 | COCC(=O)N1CCN(C(=O)[C@H](CCC(=O)O)NC(=O)c2cccc(-c3ccccc3)n2)CC1 | > 100 µM | – | > 3.59 µM
55 | CCCCCNC(=S)N1CCN(C(=O)[C@H](CCC(=O)O)NC(=O)c2cccc(-c3ccccc3)n2)CC1 | 42 µM | – | 0.006 µM
56 | O=C(O)CC[C@H](NC(=O)c1cccc(-c2ccccc2)n1)C(=O)N1CCN(C(=O)OCC2CCC2)CC1 | > 100 µM | – | 0.028 µM
